Broadly, the Km is the substrate concentration at which the rate is half of its maximum.

In paper PMC6463388 (Biochemical Journal, 2019) one finds activity and Km data, which are given here for two molecules.

Series [1] addresses T1, AtGCL (WT γ-glutamylcysteine ligase) (Arabidopsis thaliana, UniProt P46309).
T1 sequence (P46309 74-522): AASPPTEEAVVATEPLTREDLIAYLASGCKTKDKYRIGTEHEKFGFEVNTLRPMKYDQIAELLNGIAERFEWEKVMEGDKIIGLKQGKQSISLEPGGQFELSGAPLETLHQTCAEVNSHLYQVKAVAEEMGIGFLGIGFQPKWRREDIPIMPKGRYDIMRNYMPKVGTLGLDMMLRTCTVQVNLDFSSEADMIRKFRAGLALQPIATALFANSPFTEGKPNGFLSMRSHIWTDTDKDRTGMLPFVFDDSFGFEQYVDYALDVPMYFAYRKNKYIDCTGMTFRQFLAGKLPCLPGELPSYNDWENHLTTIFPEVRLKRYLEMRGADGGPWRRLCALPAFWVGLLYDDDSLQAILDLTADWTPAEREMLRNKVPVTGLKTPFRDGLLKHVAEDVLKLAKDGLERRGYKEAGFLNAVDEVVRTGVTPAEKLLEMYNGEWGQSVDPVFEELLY
Nature of the series: inhibition of GCL activity. It counts as biochemical. The settings on record: read-out: GSH. The essentials: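 Recombinant His-tagged AtGCL from E. coli Rosetta-gami DE3, purified by Ni²⁺ affinity, cleaved with TEV protease, then passed through a second Ni²⁺ step. Pyruvate kinase/lactate dehydrogenase-coupled assay at pH 7.0 (100 mM MOPSO, 150 mM NaCl, 20 mM MgCl₂). […] Reaction started with 50 µg enzyme; A340 monitored.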

Substrate in series [2]: N[C@@H](CS)C(=O)O
Nature of the series: purified protein. The conditions noted are these: 20 mM ATP, 80 mM glutamate, 20 mM MgCl2, pH 7.0, oxidized homo-dimer. It counts as biochemical, Arabidopsis thaliana.

Substrate in series [3]: N[C@@H](CCC(=O)O)C(=O)O
The series is described as follows: purified protein. The class given is biochemical, Arabidopsis thaliana. The settings on record: 20 mM cysteine, 20 mM ATP, 20 mM MgCl2, pH 7.0, oxidized homo-dimer.

With `N[C@@H](CCC(=O)N[C@@H](CS)C(=O)NCC(=O)O)C(=O)O` [GSH], the activity at 2000 µM in series [1] is 49 ± 4%.

B1: AtGCL (WT γ-glutamylcysteine ligase) (Arabidopsis thaliana) (protein)
chain: AASPPTEEAVVATEPLTREDLIAYLASGCKTKDKYRIGTEHEKFGFEVNTLRPMKYDQIAELLNGIAERFEWEKVMEGDKIIGLKQGKQSISLEPGGQFELSGAPLETLHQTCAEVNSHLYQVKAVAEEMGIGFLGIGFQPKWRREDIPIMPKGRYDIMRNYMPKVGTLGLDMMLRTCTVQVNLDFSSEADMIRKFRAGLALQPIATALFANSPFTEGKPNGFLSMRSHIWTDTDKDRTGMLPFVFDDSFGFEQYVDYALDVPMYFAYRKNKYIDCTGMTFRQFLAGKLPCLPGELPSYNDWENHLTTIFPEVRLKRYLEMRGADGGPWRRLCALPAFWVGLLYDDDSLQAILDLTADWTPAEREMLRNKVPVTGLKTPFRDGLLKHVAEDVLKLAKDGLERRGYKEAGFLNAVDEVVRTGVTPAEKLLEMYNGEWGQSVDPVFEELLY
Regarding B1, the figures for the Km in series [2] and in series [3] were 0.34 ± 0.12 mM and 6.64 ± 1.02 mM, respectively.
